ChEMBL document CHEMBL1133040, “Activity-guided isolation of constituents of Cerbera manghas with antiproliferative and antiestrogenic activities” (Bioorg Med Chem Lett, 2000)
In brackets after ≈: the same amount, converted by molar mass.

Legend:
Format in all cases: functional, cell-based
Col2 = experiment: Inhibition of Col2 human colon cancer cell proliferation
Method in brief: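 Col2 human colon cancer cells grown in MEME with 10% NAA, antibiotic-antimycotic and 10% FBS at 37 °C, 5% CO2. Exponentially growing cells seeded onto compounds dissolved in DMSO and grown 3 days at 37 °C. Cells TCA-fixed, stained with 0.4% sulforhodamine B in 1% acetic acid, dye solubilized in 0.1 M Tris, A515 read. % growth computed against day-0 and DMSO-control absorbances.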

Ishikawa [1] = experiment: Antiestrogenic effects in Ishikawa cells; settings: Homo sapiens
Ishikawa [2] = experiment: Inhibition of antiestrogenic response in Ishikawa cells
Ishikawa [3] = experiment: Inhibition of Ishikawa cell proliferation
[4] = Homo sapiens, Ishikawa, read-out: IC50

| Compound | IC50 (Col2) | IC50 (Ishikawa [1]) | IC50 (Ishikawa [2]; ishikawa) | IC50 (Ishikawa [3]; ishikawa) | IC50 (Ishikawa [2]; [4]) | IC50 (Ishikawa [3]; [4]) |
| --- | --- | --- | --- | --- | --- | --- |
| COc1cc(C[C@H]2COC(c3ccc(O)c(OC)c3)[C@@]2(O)CO)ccc1O (stereo partly drawn) | > 10 mg/L | > 10 mg/L | – | – | – | – |
| CO[C@@H]1[C@@H](O)[C@H](C)O[C@@H](OC2CC[C@@]3(C)[C@H](CC[C@@H]4[C@@H]3C3OC3[C@]3(C)[C@H](C5=CC(=O)OC5)CC[C@]43O)C2)[C@@H]1O (stereo in doubt; 1) | – | – | 0.0042 mg/L (≈ 0.00765 µM) | 0.015 mg/L (≈ 0.0273 µM) | – | – |
| CO[C@@H]1[C@@H](O)[C@H](C)O[C@@H](OC2CC[C@@]3(C)[C@H](CC[C@@H]4[C@@H]3C3OC3[C@]3(C)[C@H](C5=CC(=O)OC5)CC[C@]43O)C2)[C@@H]1O (stereo in doubt; 2) | ≤ 5 mg/L | ≤ 5 mg/L | – | – | 0.008 mg/L (≈ 0.0146 µM) | 0.02 mg/L (≈ 0.0365 µM) |
